Measurements: the EternaBench riboswitch data

System: MS2 coat protein
Assay: apparent Kd, MS2 coat protein; higher = weaker binding; RNA-MaP array; FMN 200 µM where present
Outline: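 The apparent Kd comes from binding curves fitted cluster by cluster, filtered, and summarised as a median. Those curves followed SNAP-549-labelled MS2 coat protein from 0.7 or 1.5 nM, doubling to 3 µM, on Illumina sequencing-chip clusters where stalled E. coli RNA polymerase had transcribed the designs, without and then with constant ligand. The buffer was 100 mM Tris-HCl pH 7.5, 80 mM KCl, 4 mM MgCl2, BSA, DTT, yeast tRNA and Tween-20, and green signal was normalised to red-channel RNA signal and control-cluster median Fmax.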

[1] = designed as: ON switch for flavin mononucleotide, no ligand
[2] = ligand present: flavin mononucleotide, designed as: ON switch for flavin mononucleotide
[3] = designed as: OFF switch for flavin mononucleotide, no ligand
[4] = ligand present: flavin mononucleotide, designed as: OFF switch for flavin mononucleotide

Sequence	apparent Kd [1]	apparent Kd [2]	apparent Kd [3]	apparent Kd [4]
ACGGAGACACAAAUGUUCCACGGUGCAGAAGGGUCCCUCACAUGAGGAUCACCCAUGUAACUCGGACAGGAUAUGCUCCUGGGA	135 nM	9.78 nM	–	–
AAUACACUCUAGGAUAUUCAUGCCAGCAGUAUCGAAGAAGGAGAGACAUGAGGAUCACCCAUGUGGAAGCUCCU	–	–	13.1 nM	16.4 nM
AUGAGUAAAGCAGGAUAUCUAUUGUCUCUGAAACAUGAGGAUCACCCAUGUAGAGAAGGGCUAAGUCUUACUCUUCGGAGUUGA	–	–	9.98 nM	10.3 nM
AACGGGUGGGUAGGAUAUGGCUAUGUCUCAUUGCUAGAAGGACCAGCUACUACAUGAGGAUCACCCAUGUCGUAGUGCACCCAG	20.5 nM	6.04 nM	–	–
UUUAGUUCAGGAUAUGUAGAUUUUAACAUGAGGAUCACCCAUGUAAAUCCUGAUCCUGCUACAGAAGGGAACAUUU	–	–	17 nM	20.7 nM
CGAUGACAAAGUCAUCGAUAACGAACAUGAGGAUCACCCAUGUAGGAUAUGCUACUCAAAGAGUAGCAGAAGGACAUGUGCCUU	–	–	34.2 nM	284 nM
GAAUAAUUGAUCCUUUUUUAUUACAUGAGGAUCACCCAUGUGCAGGAUAUCGAUUGUUUUAGUUUCGAGAAGGGCAAGAACUGU	–	–	219 nM	255 nM
CUACCUUAUGAGAAGGCGAUCAUGAAACAUGAUCGAGGAUAUCAUGUAAACAUGAGGAUCACCCAUGUAUGGGUAUUAUGGUAG	331 nM	40.4 nM	–	–
UUUGUACAUGAGGAUCACCCAUGUUAGGAUAUCUCGCCGUCGGCUUGCCGACGGUAUUAGAGAAGGGACAAGGG	–	–	136 nM	108 nM
GGACUUCCUGAGGAUAUUGUAUCACCUGAUUGAUAAGAAGGCAGAACAUGAGGAUCACCCAUGUGGGUACUCGG	–	–	136 nM	125 nM
AACCGACAUGAGGAUCACCCAUGUCAGGAUAUGGACUGACACCGAAAGAGUGGAGGAACCAGAAGGGACUGGGC	–	–	32.4 nM	69.5 nM
GACAUACAUGAGGAUCACCCAUGUACAGACGUACAAGGAUAUGUGUGGAAACCGUACUAUACAGAAGGUGUUUGUC	73.1 nM	33.9 nM	–	–
ACAGAGCCUGACAUGAGGAUCACCCAUGUUAGAUUGUUAUGUCAGGAUAUUGUCUAGCAACUAGACAAGAAGGGAUGCUCUGUG	392 nM	29.8 nM	–	–
UGGGAACGAGGAUAUCGAUGGUGGAACAUGAGGAUCACCCAUGUAUGAGAUAGUGUAGUUCGAGAAGGCGUUAAGU	–	–	68.6 nM	33.8 nM
UCUUAUUGCAAGGAUAUGCUUUUUAUUUCUUUUGCAGAAGGUGCAACAUGAGGAUCACCCAUGUUUCCGGGCAU	–	–	16 nM	28 nM
UUAUGUUUUGUAGGAUAUCAUUAGUUAUGUAUUAUAAUUGAAAUUUUGAUUUGAGAAGGACAUUUACAUGAGGAUCACCCAUGU	–	–	13.4 nM	9.92 nM
ACAUGAGGAUCACCCAUGUAAAAUUAGGAUAUAUGACUGCACAUGAGGUUCACCCAUGUUCUACCGUAGAAGGGAUAAAUAAUU	71.1 nM	75.6 nM	–	–
ACACAGAAAGGAUAUGCAGGGAGAUAAAGCUUCUUGUUCCAACAUGAGGAUCACCCAUGUAGAAGGUUCGAAAA	–	–	32 nM	99.5 nM
UAAUAAUAAUAAUAGCAGAAUUACAUGAGGAUCACCCAUGUAUAGGAUAUCGUCAGGAAUACUGACGAGAAGGAUACAAACUGC	–	–	17.6 nM	21.9 nM
UGUCGGAGCAGAGGAUAUUACAUGAGGAUCACCCAUGUAUGAACCAAUAGCUGGAAACAGAAAUGUAAGAAGGCUGCUCCGACA	–	–	5.84 nM	21.2 nM
UUGGACAGCUAGAACUGUUAAGUACAUGAGGAUCACCCAUGUCAGGAUAUCCUUCCGCAAUGCGAGGAGAAGGGACAGGGUCCC	–	–	53.7 nM	124 nM

Sequence	apparent Kd [1]	apparent Kd [2]	apparent Kd [3]	apparent Kd [4]
UUGGACGUCGUAGGAUACGUAGGAUAUUCCUACAUGAGGAUCACCCAUGUUGACAUGGAAGAAGGACAGAAGGACGAUGUCCAU	71.6 nM	4.95 nM	–	–
ACAGGACCAGUCAGGAUAUGCAGGCGAAUCUGCUUGUAGAAGGGACAUGAGGAUCACCCAUGUGCCGUGGGAUU	–	–	19.6 nM	31.4 nM
GGAUGAGAAACUCAUCCAAAUCGAACAUGAGGAUCACCCAUGUAGGAUAUGCUACUCAAAGAGUAGCAGAAGGACAUGUGCUUU	–	–	35 nM	232 nM
AGUGUCAUCGAGAAGGCCUCAACAUGAGGAUCACCCAUGUUGCAAAAUGGGAGGAUAUCGCGAAAACAGCUACGUUUCGUAGCA	40.8 nM	8.79 nM	–	–
ACUACUUAGUGAGGAUAUACAUAAUUUAUAACUGUAGAAGGCACAAACCUCAAUACAUGAGGAUCACCCAUGUUAUAUAUCUAA	–	–	62.6 nM	64.3 nM
CAGUACUGAGGAUAUACAUGAGGAUCACCCAUGUGUUCCAGCUAGGAAACUAGCAUAAGUAGAAGGCAGUACUG	–	–	21.2 nM	354 nM
GGUACUCAAAGAGUACUUGGUCGAACAUGAGGAUCACCCAUGUAGGAUAUGCAAAGCAAGAAGUAGCAGAAGGACAUGUGCAGC	–	–	13.5 nM	36.1 nM
ACUUCUAAGCAGAAGGCAGUCAUAGUAUUCGUCAUGUAGACAUGAGGAUCACCCAUGUAUAGUACUGAGGAUAUGCUUGGAUAG	–	–	24 nM	24.4 nM
UUUCCAUAGAUAGGAUAUCAGUUUACAUGAGGAUCACCCAUGUUCUCUUUGGUUAUAAUUAUAUCUGAGAAGGAUCUUGAUGAA	29.6 nM	26.3 nM	–	–
CGUUCACAUGAGGAUCACCCAUGUCAGAUUUGGUCAGGAUAUGGUCGGCAUCCGCUAUUGCCAGAAGGGACUGUUG	55.3 nM	36.3 nM	–	–
AGAAAUAAAAAUGAGGAUAUGCAAAAGAAAACAUGAGGAUCACCCAUGUAAAAGAAAAUAAAUGGGCAGAAGGCAUGAAAUAAAGA	136 nM	44.9 nM	–	–
AUCCGACAUGAGGAUCACCCAUGUCAGGAUAUGGACUGACACCGAAAGGAUGGAGGAACCAGAAGGGACUGGGC	–	–	32.5 nM	47.8 nM
CGUUGAUAAUAUCUUCACAUGAGGAUCACCCAUGUCGCUCGACAGGAUAUAUUUGAUUUGUUUAAGUAGAAGGGUCGCAGAUGC	157 nM	130 nM	–	–
UGUACUUAUUUUAAUUAUGAUUUACUAGAAGGUAGAUACAUGAGGAUCACCCAUGUUUAGAGUUCUAAGGAUAUAGAUUUUAUC	10.3 nM	10.2 nM	–	–
UAGGACUACGUAGGAUAUGUAGUAUAUUACUACAUGAGGAUCACCCAUGUAAGCAUGUUAUUAGGACAGAAGGACGUGGUAAAU	43.6 nM	13.7 nM	–	–
GAACCUCUUGUGAGGAUAUGCUGUUGAACGAGCUUGCAGAAGGCACAUGAGGAUCACCCAUGUCUCUUCUGGGU	–	–	20.4 nM	28.2 nM
AGUUGUUCAGGAUAUGGUGUGUUAUACAUGAGGAUCACCCAUGUGGGUCCUGGUUUGGCCUCAGAAGGGAAUGUUA	–	–	476 nM	449 nM
UCCUUGUCCUGAGGAUAUCCGCGGUGACCAAAAGGAGAAGGCAGGACAUGAGGAUCACCCAUGUACCCAGAAAACGUGCAGAGU	–	–	30.1 nM	197 nM
AUAUUAUAGAUCCAUUUAUUCAACAUGAGGAUCACCCAUGUGCAGGAUAUCGUGUGUUUUAUAAACGAGAAGGGCAAAUUCAUU	–	–	31.9 nM	96.7 nM
AAAUUGCUAGAGGAUAUCGGAUAGGAUCUAUUACGAGAAGGUUAGACAUGAGGAUCACCCAUGUUCUGUUGGGA	–	–	42.6 nM	123 nM
GAUCGUAUCCUAGGAUAUUCAUUAAACAUGAGGAUCACCCAUGUUAAUUUGGGAGAAGGAGGAUACGAUCAACAGCGAAAGCUG	10.6 nM	5.15 nM	–	–
